Laboratory results as given in ChEMBL document CHEMBL1649212, “AI-2/LuxS is involved in increased biofilm formation by Streptococcus intermedius in the presence of antibiotics” (2009).
Active and inactive are the calls of the source. The rule behind the calls is not given here.

Columns and labels:
[1] = system: Streptococcus intermedius; assay: Antimicrobial activity against Streptococcus intermedius SI006 planktonic cells harboring luxS mutant gene assessed as bacterial count at 0.35 ug/ml (Rvb =708.1 +/- 47.64 10^8 CFU/ml); format: functional
[2] = system: Streptococcus intermedius; assay: Antimicrobial activity against Streptococcus intermedius SI006 planktonic cells harboring luxS mutant gene assessed as bacterial count at 0.20 ug/ml in presence of 0.8 nM autoinducer 4,5-dihydroxy-2,3-pentanedione (Rvb =768.6 +/- 46.24 10^8 CFU/ml); format: functional
[3] = system: Streptococcus intermedius; assay: Antimicrobial activity against Streptococcus intermedius SI006 planktonic cells harboring luxS mutant gene assessed as bacterial count at 0.30 ug/ml in presence of 0.8 nM autoinducer 4,5-dihydroxy-2,3-pentanedione (Rvb =768.6 +/- 46.24 10^8 CFU/ml); format: functional
[4] = system: Streptococcus intermedius; assay: Antimicrobial activity against Streptococcus intermedius SI006 planktonic cells harboring luxS mutant gene assessed as bacterial count at 0.25 ug/ml in presence of 0.8 nM autoinducer 4,5-dihydroxy-2,3-pentanedione (Rvb =768.6 +/- 46.24 10^8 CFU/ml); format: functional
[5] = system: Streptococcus intermedius; assay: Antimicrobial activity against Streptococcus intermedius SI006 biofilm harboring luxS mutant gene assessed as biofilm bacterial count at 0.20 ug/ml (Rvb =310.8 +/- 17.10 10^5 CFU/ml); format: functional
[6] = system: Streptococcus intermedius; assay: Antimicrobial activity against Streptococcus intermedius SI006 biofilm harboring luxS mutant gene assessed as biofilm bacterial count at 0.20 ug/ml in presence of 0.8 nM autoinducer 4,5-dihydroxy-2,3-pentanedione (Rvb =413.7 +/- 24.47 10^5 CFU/ml); format: functional
[7] = system: Streptococcus intermedius; assay: Antimicrobial activity against Streptococcus intermedius SI006 planktonic cells harboring luxS mutant gene assessed as bacterial count at 0.25 ug/ml (Rvb =708.1 +/- 47.64 10^8 CFU/ml); format: functional
[8] = system: Streptococcus intermedius; assay: Antimicrobial activity against Streptococcus intermedius NCTC 11324 planktonic cells assessed as bacterial count at 0.20 ug/ml (Rvb =756.9 +/- 62.98 10^8 CFU/ml); format: functional
How it was run: (§1)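 Planktonic wild-type cells were inoculated at ≈4 × 10^5 CFU/ml in TSB in ultra-low-binding plates. Media were without or with ampicillin (0.02 to 0.14 μg/ml), ciprofloxacin (0.10 to 0.35 μg/ml) or tetracycline (0.03 to 0.20 μg/ml). After 12 h at 37°C in 5% CO2 aerobic air, CFU were counted, run in parallel with the BacTiter-Glo ATP assay. Experiments were done three times in two parallels.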

[9] = system: Streptococcus intermedius; assay: Antimicrobial activity against Streptococcus intermedius SI006 planktonic cells harboring luxS mutant gene assessed as bacterial count at 0.35 ug/ml in presence of 0.8 nM autoinducer 4,5-dihydroxy-2,3-pentanedione (Rvb =768.6 +/- 46.24 10^8 CFU/ml); format: functional
[10] = system: Streptococcus intermedius; assay: Antimicrobial activity against Streptococcus intermedius SI006 planktonic cells harboring luxS mutant gene assessed as bacterial count at 0.30 ug/ml (Rvb =708.1 +/- 47.64 10^8 CFU/ml); format: functional
[11] = system: Streptococcus intermedius; assay: Antimicrobial activity against Streptococcus intermedius SI006 biofilm harboring luxS mutant gene assessed as biofilm bacterial count at 0.15 ug/ml (Rvb =310.8 +/- 17.10 10^5 CFU/ml); format: functional
[12] = system: Streptococcus intermedius; assay: Antimicrobial activity against Streptococcus intermedius SI006 biofilm harboring luxS mutant gene assessed as biofilm bacterial count at 0.10 ug/ml (Rvb =310.8 +/- 17.10 10^5 CFU/ml); format: functional
[13] = system: Streptococcus intermedius; assay: Antimicrobial activity against Streptococcus intermedius NCTC 11324 planktonic cells assessed as bacterial count at 0.35 ug/ml (Rvb =756.9 +/- 62.98 10^8 CFU/ml); format: functional
[14] = system: Streptococcus intermedius; assay: Antimicrobial activity against Streptococcus intermedius NCTC 11324 planktonic cells assessed as bacterial count at 0.25 ug/ml (Rvb =756.9 +/- 62.98 10^8 CFU/ml); format: functional; how it was run: as §1
[15] = system: Streptococcus intermedius; assay: Antimicrobial activity against Streptococcus intermedius SI006 biofilm harboring luxS mutant gene assessed as biofilm bacterial count at 0.10 ug/ml in presence of 0.8 nM autoinducer 4,5-dihydroxy-2,3-pentanedione (Rvb =413.7 +/- 24.47 10^5 CFU/ml); format: functional
[16] = system: Streptococcus intermedius; assay: Antimicrobial activity against Streptococcus intermedius NCTC 11324 biofilm assessed as biofilm bacterial count at 0.20 ug/ml (Rvb =402.9 +/- 26.88 10^5 CFU/ml); format: functional
[17] = system: Streptococcus intermedius; assay: Antimicrobial activity against Streptococcus intermedius NCTC 11324 assessed as biofilm formation at 0.10 to 0.25 ug/ml; format: functional, organism-based
How it was run: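 Wild-type NCTC 11324 was grown overnight in TSB and inoculated into TSB with ampicillin (0.02 to 0.10 μg/ml), ciprofloxacin (0.10 to 0.28 μg/ml) or tetracycline (0.05 to 0.30 μg/ml), added at time zero. Wells held plastic coverslips and were incubated 12 h at 37°C in 5% CO2 aerobic air. Biofilm was measured as described previously. Experiments were done three times in three parallels.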

[18] = system: Streptococcus intermedius; assay: Antimicrobial activity against Streptococcus intermedius NCTC 11324 biofilm assessed as biofilm bacterial count at 0.15 ug/ml (Rvb =402.9 +/- 26.88 10^5 CFU/ml); format: functional
[19] = system: Streptococcus intermedius; assay: Antimicrobial activity against Streptococcus intermedius NCTC 11324 assessed as growth inhibition at 0.5 ug/ml; format: functional
How it was run: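 Broth microdilution MIC in ultra-low-binding 96-well plates, inoculum ≈4 × 10^5. Growth was read at 595 nm, and the MIC was taken as the lowest antibiotic concentration inhibiting growth.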

[20] = system: Streptococcus intermedius; assay: Antimicrobial activity against Streptococcus intermedius NCTC 11324 biofilm assessed as biofilm bacterial count at 0.10 ug/ml (Rvb =402.9 +/- 26.88 10^5 CFU/ml); format: functional
[21] = system: Streptococcus intermedius; assay: Antimicrobial activity against Streptococcus intermedius NCTC 11324 planktonic cells assessed as bacterial count at 0.30 ug/ml (Rvb =756.9 +/- 62.98 10^8 CFU/ml); format: functional; how it was run: as §1

Molecule `O=C(O)c1cn(C2CC2)c2cc(N3CCNCC3)c(F)cc2c1=O` [CIPROFLOXACIN] has a CFU [1] of 0.4 ×10⁸ /ml, a CFU [2] of 5.3 ×10⁸ /ml and a CFU [3] of 3.1 ×10⁸ /ml. It also gave a CFU [4] of 4.72 ×10⁸ /ml, a CFU [5] of 131 ×10⁵ /ml and a CFU [6] of 519.5 ×10⁵ /ml. For the same molecule, the CFU [7] was 1.16 ×10⁸ /ml, the CFU [8] was 5.87 ×10⁸ /ml and the CFU [9] was 2.3 ×10⁸ /ml. For the same molecule, the CFU [10] was 0.74 ×10⁸ /ml, the CFU [11] was 333 ×10⁵ /ml and the CFU [12] was 324.1 ×10⁵ /ml. It also gave a CFU [13] of 2.6 ×10⁸ /ml, a CFU [14] of 5.14 ×10⁸ /ml and a CFU [15] of 814.7 ×10⁵ /ml. For the same molecule, the CFU [16] was 577.2 ×10⁵ /ml, the Activity [17] was “inactive” and the CFU [18] was 663.8 ×10⁵ /ml. For the same molecule, the Activity [19] was 0.5 µg/mL, the CFU [20] was 768.1 ×10⁵ /ml and the CFU [21] was 3.12 ×10⁸ /ml.
